Reference: ChEMBL document CHEMBL1139344, “Antagonists of the human A(2A) adenosine receptor. 4. Design, synthesis, and preclinical evaluation of 7-aryltriazolo[4,5-d]pyrimidines” (J Med Chem, 2009)
Values after ≈ are worked out from the molar mass of the structure shown. Blank lines part the entries; values can stand above or below the compound they belong to. Active and inactive are the calls of the source. No cut-off for these calls is given here.

What was measured:
Adenosine receptor A2b = biological target: T1, Adenosine receptor A2b (Homo sapiens, UniProt P29275); experiment: Displacement of radioligand from human recombinant adenosine A2B receptor at 21 degC after 60 mins by cell-based microplate scintillation counting
T1 sequence (P29275 whole entry): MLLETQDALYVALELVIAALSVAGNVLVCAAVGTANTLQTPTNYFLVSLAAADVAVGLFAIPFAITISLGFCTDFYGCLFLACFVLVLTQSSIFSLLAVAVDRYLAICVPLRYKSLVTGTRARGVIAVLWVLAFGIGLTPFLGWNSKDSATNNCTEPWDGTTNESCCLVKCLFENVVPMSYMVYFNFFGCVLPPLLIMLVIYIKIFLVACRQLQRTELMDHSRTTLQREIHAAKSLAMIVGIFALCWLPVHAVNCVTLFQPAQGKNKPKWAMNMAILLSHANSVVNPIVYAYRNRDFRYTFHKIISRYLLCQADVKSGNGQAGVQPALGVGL

Mus musculus [1] = experiment: Reversal of haloperidol-induced hypolocomotion in TO mouse assessed as time spent for locomotor activity at 1 mg/kg, po administered 15 mins prior to testing done for 60 mins; type: functional, organism-based; design: dose 1 mg/kg
Procedure, shortened: (§1)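 Haloperidol (0.2 mg/kg ip) used to induce hypolocomotion; antagonist given orally over 0.01-10 mg/kg in mouse and rat; activity scored as time spent active during a 60 min session; p < 0.05 versus vehicle (+haloperidol) control; minimal effective dose taken as lowest active dose.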

Adenosine receptor A1 = biological target: T2, Adenosine receptor A1 (Homo sapiens, UniProt P30542); experiment: Displacement of radioligand from human recombinant adenosine A1 receptor at 21 degC after 90 mins by cell-based microplate scintillation counting
T2 sequence (P30542 whole entry): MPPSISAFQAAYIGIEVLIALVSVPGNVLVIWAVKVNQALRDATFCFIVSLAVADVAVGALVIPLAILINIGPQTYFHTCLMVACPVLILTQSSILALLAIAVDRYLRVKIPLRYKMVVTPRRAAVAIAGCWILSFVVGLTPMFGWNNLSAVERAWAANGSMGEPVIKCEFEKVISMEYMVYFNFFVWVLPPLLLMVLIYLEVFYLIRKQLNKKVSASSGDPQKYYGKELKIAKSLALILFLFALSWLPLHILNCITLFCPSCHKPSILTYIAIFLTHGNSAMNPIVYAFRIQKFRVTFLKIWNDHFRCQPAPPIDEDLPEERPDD

Adenosine receptor A2a [2] = biological target: T3, Adenosine receptor A2a (Homo sapiens, UniProt P29274); experiment: Displacement of radioligand from human recombinant adenosine A2A receptor at 21 degC after 90 mins by cell-based microplate scintillation counting
Adenosine receptor A3 = biological target: T4, Adenosine receptor A3 (Homo sapiens, UniProt P0DMS8); experiment: Displacement of radioligand from human recombinant adenosine A3 receptor at 21 degC after 60 mins by cell-based microplate scintillation counting
T4 sequence (P0DMS8 whole entry): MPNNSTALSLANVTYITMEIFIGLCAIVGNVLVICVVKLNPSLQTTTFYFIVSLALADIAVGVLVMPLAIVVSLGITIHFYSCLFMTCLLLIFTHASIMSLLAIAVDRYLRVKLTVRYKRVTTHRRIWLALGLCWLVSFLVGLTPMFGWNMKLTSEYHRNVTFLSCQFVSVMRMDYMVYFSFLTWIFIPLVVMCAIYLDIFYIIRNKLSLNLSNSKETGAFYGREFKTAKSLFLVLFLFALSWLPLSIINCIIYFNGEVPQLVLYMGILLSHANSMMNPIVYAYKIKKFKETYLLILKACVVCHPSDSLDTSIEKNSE

Rattus norvegicus [3] = experiment: Reversal of haloperidol-induced hypolocomotion in po dosed Sprague-Dawley rat assessed as time spent for locomotor activity administered 15 mins prior to testing done for 60 mins; type: functional, organism-based; procedure, shortened: as §1
Mus musculus [4] = experiment: Reversal of haloperidol-induced hypolocomotion in po dosed TO mouse assessed as time spent for locomotor activity administered 120 mins prior to testing done for 60 mins; type: functional, organism-based; procedure, shortened: as §1
Mus musculus [5] = experiment: Increase in locomotor activity in mouse at 100 mg/kg administered for 4 days; type: functional, organism-based; design: dose 100 mg/kg
[6] = biological target: T5, Adenosine receptor A1 (Homo sapiens) (UniProt P30542); conditions: CHO-K1
T5 sequence (whole entry): T2 sequence (P30542 whole entry)

[7] = biological target: T6, Adenosine receptor A3 (Homo sapiens) (UniProt P0DMS8); conditions: CHO-K1
T6 sequence (whole entry): T4 sequence (P0DMS8 whole entry)

Adenosine receptor A2a [8] = biological target: T3, Adenosine receptor A2a; conditions: CHO-K1
[9] = biological target: T7, Adenosine receptor A2b (Homo sapiens) (UniProt P29275); conditions: CHO-K1
T7 sequence (whole entry): T1 sequence (P29275 whole entry)

Rattus norvegicus [10] = experiment: Reversal of haloperidol-induced hypolocomotion in Sprague-Dawley rat assessed as time spent for locomotor activity at 30 mg/kg, po administered 120 mins prior and measured for 60 mins; type: functional, organism-based; design: dose 30 mg/kg
Liver microsomes = experiment: Metabolic stability in rat liver microsomes after 30 mins; type: ADME, Microsome; conditions: 0.5 h
Procedure, shortened: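 Turnover by rodent liver microsomes measured as percent turnover after 30 min.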

Rattus norvegicus [11] = experiment: Reversal of haloperidol-induced hypolocomotion in po dosed Sprague-Dawley rat assessed as minimal effective dose administered 120 mins prior to testing done for 60 mins; type: functional; conditions: read-out: MED; procedure, shortened: as §1
[12] = Aqueous solubility in phosphate buffered saline; type: physicochemical
Mus musculus [13] = experiment: Reversal of haloperidol-induced hypolocomotion in TO mouse assessed as time spent for locomotor activity at 30 mg/kg, po administered 15 mins prior and measured for 60 mins; type: functional, organism-based; design: dose 30 mg/kg
Mus musculus [14] = experiment: Reversal of haloperidol-induced hypolocomotion in po dosed TO mouse assessed as minimal effective dose administered 15 mins prior to testing done for 60 mins; type: functional; conditions: read-out: MED; procedure, shortened: as §1
[15] = Solubility at neutral pH; type: physicochemical

T3 sequence (P29274 whole entry): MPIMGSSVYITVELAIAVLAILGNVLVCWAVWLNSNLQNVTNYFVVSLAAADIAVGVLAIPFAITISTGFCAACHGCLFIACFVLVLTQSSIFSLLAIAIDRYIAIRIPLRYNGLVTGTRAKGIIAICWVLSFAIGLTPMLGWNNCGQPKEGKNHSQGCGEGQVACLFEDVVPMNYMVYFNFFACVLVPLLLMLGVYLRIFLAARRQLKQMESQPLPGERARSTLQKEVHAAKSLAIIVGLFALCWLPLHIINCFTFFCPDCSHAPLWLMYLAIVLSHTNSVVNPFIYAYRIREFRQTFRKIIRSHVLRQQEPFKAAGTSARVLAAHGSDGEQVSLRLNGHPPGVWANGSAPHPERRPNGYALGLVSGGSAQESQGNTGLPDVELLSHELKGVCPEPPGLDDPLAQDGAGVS

- Ki (Adenosine receptor A2b): 46 nM
- Ki (Adenosine receptor A1): 190 nM
- Ki (Adenosine receptor A2a [2]): 1.5 nM
- Ki (Adenosine receptor A3): 752 nM
SMILES: Nc1ccc(Cn2nnc3c(-c4ccco4)nc(N)nc32)cc1
- Activity (Mus musculus [1]): Active

- Ki (Adenosine receptor A2b): 181 nM
- Ki (Adenosine receptor A1): 40 nM
- Ki (Adenosine receptor A2a [2]): 1.6 nM
- Ki (Adenosine receptor A3): 636 nM
SMILES: CNc1ccc(Cn2nnc3c(-c4ccco4)nc(N)nc32)cc1
- Activity (Mus musculus [1]): Active

- Ki (Adenosine receptor A2b): 270 nM
- Ki (Adenosine receptor A1): 131 nM
- Ki (Adenosine receptor A2a [2]): 2.5 nM
- Ki (Adenosine receptor A3): 792 nM
SMILES: Nc1cccc(Cn2nnc3c(-c4ccco4)nc(N)nc32)c1
- Activity (Mus musculus [1]): Active

- KA [6]: 95 nM
- KA [7]: 1500 nM
- KA (Adenosine receptor A2a [8]): 0.58 nM
- KA [9]: 31 nM
SMILES: Cc1cc(Cn2nnc3c(-c4ccco4)nc(N)nc32)ccc1N
- Activity (Mus musculus [5]): Active

- Stability (Liver microsomes): Stable
- solubility [12]: 30 µM (≈ 9.52 µg/mL)
- Ki (Adenosine receptor A2b): 885 nM
- Ki (Adenosine receptor A1): 738 nM
- Ki (Adenosine receptor A2a [2]): 73 nM
- Ki (Adenosine receptor A3): 1050 nM
SMILES: N#Cc1ccc(Cn2nnc3c(-c4ccco4)nc(N)nc32)cc1
- Activity (Rattus norvegicus [10]): inactive
- Activity (Mus musculus [13]): inactive

Continued, compound first:

SMILES: CCc1cc(Cn2nnc3c(-c4ccco4)nc(N)nc32)ccc1N
- Activity (Rattus norvegicus [3]): inactive
- Activity (Mus musculus [4]): inactive
- Ki (Adenosine receptor A2b): 118 nM
- Ki (Adenosine receptor A1): 26 nM
- Ki (Adenosine receptor A2a [2]): 1 nM
- Ki (Adenosine receptor A3): 221 nM

SMILES: Nc1nc(-c2ccco2)c2nnn(Cc3ccccn3)c2n1
- Activity (Rattus norvegicus [3]): inactive
- Activity (Mus musculus [4]): inactive
- Ki (Adenosine receptor A2b): 258 nM
- Ki (Adenosine receptor A1): 1120 nM
- Ki (Adenosine receptor A2a [2]): 12 nM
- Ki (Adenosine receptor A3): 1080 nM

SMILES: Cc1ccc(-c2nc(N)nc3c2nnn3Cc2ccccc2F)o1
- Activity (Rattus norvegicus [10]): inactive
- Stability (Liver microsomes): Stable
- minimal effective dose (Rattus norvegicus [11]): 3 mg/kg
- solubility [12]: 30 µM (≈ 9.73 µg/mL)
- Activity (Mus musculus [13]): inactive
- Ki (Adenosine receptor A2b): 6 nM
- Ki (Adenosine receptor A1): 19 nM
- Ki (Adenosine receptor A2a [2]): 2.1 nM
- minimal effective dose (Mus musculus [14]): 3 mg/kg
- Ki (Adenosine receptor A3): 260 nM

SMILES: Cc1cc(Cn2nnc3c(-c4ccco4)nc(N)nc32)ccc1N.Cl.Cl
- solubility [15]: 18 mg/mL
